A selection: hits, their analogues and other compounds. The true share with any hit is near 3.5%.
WT yeast gro inh: growth inhibition of WT yeast, mitochondrial fusion screen; AID 1362; 190,000 compounds, 2.1% hits; mitochondrial fusion phenotypic screen, WT strain; inhibition, % at 10 µM; in the data active means inhibition above about 58%; tested in S. cerevisiae
ABCB1 block: human ABCB1 inhibition, ABCG2 as counter-screen. 190,000 compounds, 0.067% hits. AID 1326. P08183. CCRF-Adr cells, JC-1 efflux, flow cytometry. inhibition, % at 6.6 µM; in the data active means inhibition above about 40%;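 further: 0% = vehicle and 100% = reference inhibitor; higher value means more JC-1 retained so stronger ABCB1 efflux block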
MEKK2wt PB1 HTS: raises or lowers MEK5 binding to wildtype human MEKK2 PB1 domain; bead flow cytometry, Alexa488-MEK5 binding to MEKK2 WT; actives lie on both sides; binding response (% of control), % at 10 µM; 290,000 compounds, 1.1% hits; in the data active means binding response below about 67% or above about 130%
MEKK2 mut-MEK5: signal of MEK5 binding to mutant human MEKK2 PB1 domain; bead flow cytometry, Alexa488-MEK5 binding to MEKK2 mutant; percent response, % at 10 µM; 290,000 compounds, 0.35% hits; in the data active means percent response above about 24%, passing the limit was not always enough
ABCG2 block: inhibitors of human ABCG2 transporter, ABCB1 counter-screen; IgMXP3 cells, JC-1 efflux, flow cytometry; inhibition, % at 6.6 µM; 190,000 compounds, 0.1% hits; AID 1325;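 active means inhibition above 80%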;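 further: 0% = DMSO and 100% = nicardipine control wells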
Target sequence (Q9UNQ0 whole entry, looked up): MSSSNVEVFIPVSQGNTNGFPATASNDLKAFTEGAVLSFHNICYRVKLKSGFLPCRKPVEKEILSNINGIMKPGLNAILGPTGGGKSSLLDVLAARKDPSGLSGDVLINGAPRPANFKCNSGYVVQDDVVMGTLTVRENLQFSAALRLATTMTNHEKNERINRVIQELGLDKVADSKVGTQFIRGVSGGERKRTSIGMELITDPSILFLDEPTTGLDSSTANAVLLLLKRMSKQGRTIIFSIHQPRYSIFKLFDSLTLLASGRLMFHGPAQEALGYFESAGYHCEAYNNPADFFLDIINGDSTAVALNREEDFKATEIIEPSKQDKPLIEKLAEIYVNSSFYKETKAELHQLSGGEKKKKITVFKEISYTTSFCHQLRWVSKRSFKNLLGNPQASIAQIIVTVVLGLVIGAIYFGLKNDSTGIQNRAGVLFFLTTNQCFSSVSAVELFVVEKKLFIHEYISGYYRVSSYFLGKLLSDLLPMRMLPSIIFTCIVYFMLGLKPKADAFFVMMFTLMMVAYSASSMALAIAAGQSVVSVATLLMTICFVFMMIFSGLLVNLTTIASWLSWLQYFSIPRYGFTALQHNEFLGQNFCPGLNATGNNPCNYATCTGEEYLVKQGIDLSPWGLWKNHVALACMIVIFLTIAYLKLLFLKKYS
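Test system: IgMXP3 (ABCG2) plus far-red-tagged CCRF-Adr (ABCB1) cells / Amount: 3 million cells/mL in well / Reagent: JC-1 transporter substrate / Timing: 10 min compound exposure, 25 °C / Signal: flow cytometry, 530 nm JC-1 signal / Read-out: percent efflux inhibition, scaled nicardipine 100% to DMSO 0% / Benchmarks: nicardipine as high control, DMSO as low control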
MEKK3 PB1 HTS: modulators (inhibitors or enhancers) of MEK5 binding to human MEKK3 PB1 domain; AID 1529; binding response (% of control), % at 10 µM; 290,000 compounds, 1.4% hits; Q99759; bead-based flow cytometry, Alexa488-MEK5 binding to MEKK3; actives lie on both sides; 0 = blocked by unlabeled MEK5, 100 = vehicle;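 active means binding response more than 3 SD above or below the average of its plate-row segment, actives on both sides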;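 further: Alexa488 bead fluorescence after subtracting the streptavidin-only scavenger bead signal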
* hit, by the source's call; . = no result given; [ ] = remark or other dose.

SMILES	WT yeast gro inh	ABCB1 block	MEKK2wt PB1 HTS	MEKK2 mut-MEK5	ABCG2 block	MEKK3 PB1 HTS
Cc1ccc(OCC(=O)N2CCCCC2)c(Br)c1	-2.1	1.4	87.0	-1.0	38.6	88.0
CC(NCc1cccc(OCc2ccccc2)c1)C(O)c1ccccc1 (configuration not stated)	43.8	1.1	119.0	12.0	1.8	100.0
O=C(Nc1ccnn1C1CCN(Cc2ccc(Cl)cc2)CC1)C1CCCC1	.	.	114.0	5.0	.	102.0
Cc1ccc(-c2csc3ncnc(N4CCN(Cc5ccccc5)CC4)c23)cc1	.	.	96.0	-1.0	.	91.0
C=CCn1c(-c2cc3c(s2)CCC(CC)C3)n[nH]c1=S (configuration not stated)	74.2*	-3.8	89.0	-10.0	-7.4	95.0
COc1cc(C(=O)Nc2ccc(C)cc2)c(-n2cnnn2)cc1OC	10.2	-0.8	100.0	5.0	2.8	102.0
COc1ccc(C(=O)Nc2ccc(Cl)cc2C(=O)N2CCCC(C)C2)cc1 (configuration not stated)	-36.5	1.9	99.0	-3.0	5.3	95.0
O=C1Nc2ccc(Br)cc2C12NNc1ccccc1O2 (configuration not stated)	87.6*	7.9	-4.0*	-5.0	4.9	93.0
CC(C)(C)c1ccc(/C=N/OCC(=O)NCc2ccc(F)cc2)cc1	49.2	-0.1	96.0	-1.0	0.7	98.0
COC(=O)N/N=C/c1cn(Cc2c(Cl)cccc2Cl)c2ccccc12	63.4*	2.9	110.0	-8.0	71.2	98.0
S=C(c1cn(CCOc2ccccc2)c2ccccc12)N1CCCC1	70.5*	0.1	120.0	5.0	11.8	105.0
CCOc1ccc(CN2CCC(n3nccc3NC(=O)c3ccccc3OC)CC2)cc1	.	.	102.0	4.0	.	102.0
CCCC(=O)C1=C(O)C(c2cccc(Oc3ccccc3)c2)CCC1=O (configuration not stated)	66.5*	0.8	98.0	3.0	2.6	102.0
Cc1ccc(NC(=S)NC(=O)c2ccccc2)cc1NC(=S)NC(=O)c1ccccc1	.	.	2.0*	-11.0	.	83.0
COc1ccc(/C=C2/Sc3ccc(C(=O)NCCN4CCCCCC4)cc3NC2=O)cc1	.	.	281.0*	71.0*	.	111.0
N/C(CN1CCCCC1)=N\S(=O)(=O)c1cc(Cl)cc(Cl)c1	.	.	100.0	-2.0	.	102.0
COc1ccc(N2C(=O)C(CC(=O)Nc3ccccc3)N(Cc3ccccn3)C2=S)cc1 (configuration not stated)	-6.2	0.0	94.0	-5.0	-0.2	100.0
CCN(CC)CCNC(=O)C(=O)NCC1OCCN1S(=O)(=O)c1ccc(Cl)cc1 (configuration not stated)	.	.	142.0*	18.0	.	102.0
O=[N+]([O-])c1cccnc1N1CCC(c2cc(-c3cccc(C(F)(F)F)c3)n[nH]2)CC1	77.7*	0.1	121.0	6.0	12.8	108.0
NC(=O)COC(=O)c1ccc(Cl)c(S(=O)(=O)N(Cc2ccccc2)c2ccc(Cl)cc2)c1	76.5*	0.8	110.0	20.0	2.4	104.0
CCn1cc(CN2CCCC(C(=O)Nc3cccc(-c4cc5ccccc5[nH]4)c3)C2)cn1 (configuration not stated)	.	.	147.0*	22.0	.	103.0
COc1ccccc1N1CCN(C(=O)CCC(=O)N2CCN(c3ccc(F)cc3)CC2)CC1	.	.	99.0	-11.0	.	95.0
CC(C)(C)OC(=O)N1CCC(C(=O)NCC2CCCO2)CC1 (configuration not stated)	.	.	101.0	2.0	.	102.0
CCN(CC)S(=O)(=O)c1ccc(OC)c(NC(=O)C2CC(=O)N(c3ccc4c(c3)OCCO4)C2)c1 (configuration not stated)	.	.	-2.0*[inhibitor]	-21.0	.	0.0*[inhibitor]
C=CCN(C(=O)c1csnn1)C(C(=O)NC1CCCC1)c1c(F)cccc1Cl (configuration not stated)	.	.	153.0*	14.0	.	105.0
SMILES	WT yeast gro inh	ABCB1 block	MEKK2wt PB1 HTS	MEKK2 mut-MEK5	ABCG2 block	MEKK3 PB1 HTS
O=C(NC(NC(=S)Nc1ccccc1O)C(Cl)(Cl)Cl)c1ccco1 (configuration not stated)	-2.4	1.7	101.0	0.0	10.1	116.0
Cc1cc(NC(=O)CN2CC(C)OC(C)C2)n(-c2nc3ccccc3s2)n1 (configuration not stated)	-17.6	9.4	88.0	1.0	48.0	93.0
C=C1/C(=C\C=C2/CCC[C@]3(C)[C@@H]([C@H](C)CCCC(C)(C)O)CC[C@@H]23)C[C@@H](O)C[C@@H]1O	94.5*	.	99.0	1.0	9.1	95.0
CSc1ncc(CO)n1Cc1ccccc1	-2.0	-0.1	93.0	-1.0	-0.5	98.0
c1ccc(C2(Cn3ccc4ccccc43)OCCO2)cc1	13.8	0.3	12.0*	3.0	1.6	95.0
Cc1cc(C)cc(N(CC(=O)NCC2CCCO2)C(=O)CCC(=O)Nc2cc(C)on2)c1 (configuration not stated)	99.0*	-4.2	.	.	-7.2	.
